Assays:
[1] = folding enthalpy; higher = less favourable; fluorescence melt of hairpins on a sequencing array, two-state fit; conditions: sodium 0.088 M
Summary of the method: (§1)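 Bootstrapped two-state fits yielded melting temperature and folding enthalpy for library hairpins. Cy3 fluorescence, with annealed Cy3 and quencher oligos, was imaged on a sequenced MiSeq flow cell in 50 mM Na-HEPES pH 8.0, 25 mM NaCl in 2.5 °C steps up to 60 °C, and normalised to pre-quench Cy3 and to control constructs. Four replicates were combined by inverse variance, and fitted temperatures were raised by 9.35 °C to match UV melts.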

[2] = melting temperature; fluorescence melt of hairpins on a sequencing array, two-state fit, raised by 9.35 °C to match UV melts; conditions: sodium 0.088 M
Summary of the method: as §1

Row | Sequence | folding enthalpy [1] [kcal/mol] | Tm [2] [°C]
1 | GGCAGAACGAAAGTTGCC (((..(((....)))))) | -27.2 | 50.9
2 | GCGCAAGGAAACCTACGC (((.(.(....).).))) | -16.4 | 34.6
3 | ACGGGGAAACCCGT (((((....))))) | -17.3 | 65.1
4 | GGTAAACGAAAGTTCACC (((.(((....))).))) | -28.6 | 40.4
5 | GCACGCGAAAGCGAGTGC ((((((....)))..))) | -21.1 | 59.5
6 | GGGATGGGAAACCATTCC ((.((((....)))).)) | -31.1 | 50.2
7 | GGTAACACGAAAGTGACC (((..(((....)))))) | -17.1 | 37.1
8 | GAGAGGGGAAACCCTTTC ((.((((....)))).)) | -16.8 | 36.4
9 | GTTGAGGGAAACTTCGAC ((.((.(....).)).)) | -20.3 | 31.5
10 | GTGGCAGGAAACCGCCAC (((((.(....).))))) | -46.8 | 55.9
11 | GCCGATGGAAACGTCGGC (((((.(....).))))) | -44.9 | 62.7
12 | GTGTACGGAAACACACAC ((((..(....)..)))) | -12.6 | 31.9
13 | GATCTCACGGGAGATC ((((((....)))))) | -39.3 | 51.7
14 | GTCCTCGAAAGAGGTGAC ((((((....)))..))) | -11.6 | 35.5
15 | GATCTGCGCCAGATC ((((((...)))))) | -35.3 | 50.8
16 | GCTTTGCGAAAGCAAGC (((.(((....)))))) | -15.2 | 53.2
17 | GCAAGCGAAAGCTCTTGC ((((((....)))..))) | -16.1 | 43.6
18 | GGACGACGAAAGTCATCC (((.(((....))).))) | -23.5 | 48.8
19 | GAGTGGGGAAACCTGCTC (((..((....))..))) | -26.6 | 39.8
20 | GAGTGTCCGAAAGGACTC (((..(((....)))))) | -8.71 | 31.9
21 | GATCCAACGCTGGATC ((((((....)))))) | -38.3 | 49.1
22 | GACGACGAAAGTCAAGTC ((((((....)))..))) | -23.8 | 45.9
23 | GATCTCCCTGGAGATC ((((((....)))))) | -43.7 | 59.4

Row | Sequence | folding enthalpy [1] [kcal/mol] | Tm [2] [°C]
24 | GATCCGGGAAACCAGATC ((((.((....)).)))) | -27.8 | 35.6
25 | CGTGTCCGGAAACGGACG (((..(((....)))))) | -7.66 | 48.1
26 | GTTGCCGAAAGGCTTAAC ((((((....)))..))) | -8.96 | 26.6
27 | GGAGTGGGAAACCACTTC (.(((((....))))).) | -20.2 | 49.4
28 | GATAGCGGAAACACTATC (((((.(....).))))) | -27.6 | 36.5
29 | GACGAGGGAAACTTCGTC (((((.(....).))))) | -40.8 | 49
30 | GGCTGCGAAAGCACTGCC ((((((....)))..))) | -20.5 | 50.9
31 | GCATGGCCGAAAGGCTGC (((..(((....)))))) | -13.2 | 53.3
32 | GCTTACGAAAGTATAGC ((((((....))).))) | -23.4 | 44.6
33 | GCCGGTCGAAAGACGGC (((.(((....)))))) | -30.1 | 67.6
34 | GTCTACGAAAGTATGAC ((((((....))).))) | -23.8 | 42.3
35 | GGTGACGAAAGTCGACC ((((((....))).))) | -23.1 | 53.4
36 | GGACATGGAAACGTGTCC (((((.(....).))))) | -45.1 | 52.6
37 | GAAGCTGGAAACGGTTTC (((.(.(....).).))) | -10.3 | 26
38 | GCGACTGGAAACAGCCGC (((.(((....))).))) | -51.9 | 56.2
39 | GAGAAACGAAAGTTACTC (((.(((....))).))) | -28.9 | 41.7
40 | GCCCAAGGAAACCTAGGC (((.(.(....).).))) | -22.2 | 32.8
41 | GCTCAGCGAAAGCTTCGC ((..(((....)))..)) | -12.6 | 40
42 | GACCACGAAAGTGCCGTC ((((((....)))..))) | -12 | 33.6
43 | GCTCGACGAAAGTCAGC (((.(((....)))))) | -19.3 | 51.6
44 | GTAGAGGGAAACCTCCAC ((.((((....)))).)) | -16.7 | 31.2
45 | GATCGGTGCTCCGATC ((((((....)))))) | -40.8 | 57.9

From the array DNA melting data of Ke et al. (doi:10.1101/2024.01.08.574731)
